From ChEMBL document CHEMBL1212894, “Non-peptide macrocyclic histone deacetylase inhibitors derived from tricyclic ketolide skeleton” (J Med Chem, 2010)
Converted amounts (≈) assume the structure as drawn. The source made the active and inactive calls. The calls are words filed in the database; no cut-off is given here.

Legend:
Leishmania donovani [1] = test: Antileishmanial activity against Leishmania donovani promastigotes after 72 hrs by alamar blue assay; type: functional, organism-based
Plasmodium falciparum [2] = test: Antimalarial activity against Plasmodium falciparum D6 after 72 hrs by alamar blue assay; type: functional, organism-based; details: D6, 72 h
MCF7 = test: Antiproliferative activity against human MCF7 cells after 72 hrs by MTS assay; type: functional
Summary of the method: (§1)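 Cells kept at 37 °C, 5% CO₂ in recommended media; seeded in 96-well plates the day before, grown at least 24 h, then dosed 72 h with compounds diluted from 1000X DMSO stocks to give 0.1% DMSO final. MTS reagent added for 2 h; absorbance read at 490 nm; EC50 is concentration giving 50% loss of viability.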

DU-145 = test: Antiproliferative activity against human DU145 cells after 72 hrs by MTS assay; type: functional; summary of the method: as §1
Histone deacetylase [3] = target: T1, Histone deacetylase (Plasmodium falciparum, UniProt Q9XYC7); test: Inhibition of Plasmodium falciparum HDAC1
T1 sequence (Q9XYC7 whole entry): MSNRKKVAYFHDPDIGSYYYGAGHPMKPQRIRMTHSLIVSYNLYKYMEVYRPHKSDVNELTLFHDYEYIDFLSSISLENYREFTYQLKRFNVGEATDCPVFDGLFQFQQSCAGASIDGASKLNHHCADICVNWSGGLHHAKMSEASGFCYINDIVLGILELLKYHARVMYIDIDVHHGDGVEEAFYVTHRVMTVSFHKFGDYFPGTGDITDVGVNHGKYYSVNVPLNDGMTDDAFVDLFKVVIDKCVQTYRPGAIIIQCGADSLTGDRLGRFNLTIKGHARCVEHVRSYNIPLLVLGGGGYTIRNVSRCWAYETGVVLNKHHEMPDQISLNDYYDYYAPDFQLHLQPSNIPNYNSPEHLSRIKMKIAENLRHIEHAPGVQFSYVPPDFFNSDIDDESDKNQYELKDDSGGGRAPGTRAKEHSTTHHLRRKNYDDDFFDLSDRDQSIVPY

[4] = Selectivity index, ratio of IC50 for african green monkey (Cercopithecus aethiops) Vero cells to IC50 for Plasmodium falciparum W2
[5] = Selectivity index, ratio of IC50 for african green monkey (Cercopithecus aethiops) Vero cells to IC50 for Plasmodium falciparum D6
[6] = target: T2, Protein deacetylase HDAC6 (Homo sapiens, UniProt Q9UBN7); test: Inhibition of HDAC6
T2 sequence (Q9UBN7 whole entry): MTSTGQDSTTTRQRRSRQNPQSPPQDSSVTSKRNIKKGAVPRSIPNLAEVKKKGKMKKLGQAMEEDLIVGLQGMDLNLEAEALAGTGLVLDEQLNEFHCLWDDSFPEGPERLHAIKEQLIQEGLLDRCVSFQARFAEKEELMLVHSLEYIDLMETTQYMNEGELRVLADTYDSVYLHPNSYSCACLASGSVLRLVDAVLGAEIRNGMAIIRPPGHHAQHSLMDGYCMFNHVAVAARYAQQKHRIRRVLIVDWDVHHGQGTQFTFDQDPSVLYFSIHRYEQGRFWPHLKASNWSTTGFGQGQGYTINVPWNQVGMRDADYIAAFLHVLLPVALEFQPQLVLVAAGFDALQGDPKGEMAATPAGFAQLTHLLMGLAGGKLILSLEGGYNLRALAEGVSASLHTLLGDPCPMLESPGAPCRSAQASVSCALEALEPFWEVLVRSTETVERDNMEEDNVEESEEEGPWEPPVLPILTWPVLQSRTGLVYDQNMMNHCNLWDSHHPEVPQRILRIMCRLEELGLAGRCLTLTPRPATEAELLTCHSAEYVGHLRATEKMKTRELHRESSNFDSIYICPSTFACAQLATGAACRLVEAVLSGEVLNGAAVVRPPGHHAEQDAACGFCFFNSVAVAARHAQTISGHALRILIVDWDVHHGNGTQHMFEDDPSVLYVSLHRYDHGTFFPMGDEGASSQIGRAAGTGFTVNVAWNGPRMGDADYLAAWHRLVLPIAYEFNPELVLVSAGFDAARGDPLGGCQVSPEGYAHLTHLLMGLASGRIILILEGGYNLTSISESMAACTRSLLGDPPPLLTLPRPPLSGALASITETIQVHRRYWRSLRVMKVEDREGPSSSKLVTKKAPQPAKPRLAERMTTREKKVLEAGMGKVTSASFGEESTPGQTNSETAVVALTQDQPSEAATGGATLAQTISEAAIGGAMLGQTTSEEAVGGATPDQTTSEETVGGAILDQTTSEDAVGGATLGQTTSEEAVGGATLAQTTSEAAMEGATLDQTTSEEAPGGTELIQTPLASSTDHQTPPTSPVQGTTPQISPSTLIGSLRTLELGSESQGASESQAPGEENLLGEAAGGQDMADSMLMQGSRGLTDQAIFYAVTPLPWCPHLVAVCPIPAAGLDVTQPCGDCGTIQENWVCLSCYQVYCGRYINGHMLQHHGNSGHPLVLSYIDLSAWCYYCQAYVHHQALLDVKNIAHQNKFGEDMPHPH

Leishmania donovani [7] = test system: Leishmania donovani
Histone deacetylase [8] = test: Inhibition of HDAC in human HeLa cell nuclear extracts; type: protein assay
Histone deacetylase 8 = target: T3, Histone deacetylase 8 (Homo sapiens, UniProt Q9BY41); test: Inhibition of HDAC8
T3 sequence (Q9BY41 whole entry): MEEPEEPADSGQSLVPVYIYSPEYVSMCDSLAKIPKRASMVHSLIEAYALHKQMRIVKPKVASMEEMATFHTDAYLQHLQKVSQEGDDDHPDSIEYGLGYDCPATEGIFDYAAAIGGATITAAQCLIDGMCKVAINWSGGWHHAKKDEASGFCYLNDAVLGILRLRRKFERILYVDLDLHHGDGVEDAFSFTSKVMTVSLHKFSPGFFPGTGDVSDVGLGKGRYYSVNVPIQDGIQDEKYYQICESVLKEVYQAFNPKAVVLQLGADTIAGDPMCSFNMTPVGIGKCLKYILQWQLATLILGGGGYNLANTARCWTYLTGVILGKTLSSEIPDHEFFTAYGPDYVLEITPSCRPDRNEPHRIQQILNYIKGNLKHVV

[9] = Selectivity ratio IC50 for HDAC8 to IC50 for HDAC in human HeLa cells nuclear extract; type: cell-based; set-up: reference not given here
[10] = Antiproliferative activity against human Hs1.Lu cells after 72 hrs by MTS assay; type: cell-based
Plasmodium falciparum [11] = test: Antimalarial activity against Plasmodium falciparum W2 after 72 hrs by alamar blue assay; type: functional, organism-based; details: W2, 72 h
A549 = test: Antiproliferative activity against human A549 cells after 72 hrs by MTS assay; type: functional; summary of the method: as §1
[12] = Leishmania donovani, 72 h, read-out: IC50

IC50 (Histone deacetylase [3]) [µM] | IC50 [6] [µM] | IC90 (Leishmania donovani [7]) | IC50 (Histone deacetylase [8]) [µM] | IC50 (Histone deacetylase 8) [µM] | SMILES | IC90 (Leishmania donovani [1]; Leishmania donovani, 72 h) [µg/mL] | IC50 (Leishmania donovani [1]; [12]) [µg/mL] | IC50 (Plasmodium falciparum [2]) [µg/mL] | Activity (MCF7) [µM] | Activity (DU-145) [µM] | selectivity ratio ([4]; vero) | selectivity ratio ([5]; vero) | Ratio IC50 [9] | Activity [10] [µM] | IC50 (Plasmodium falciparum [11]) [µg/mL] | IC50 (Leishmania donovani [1]) | Activity (A549) [µM] | selectivity ratio ([4]; Vero cells) | selectivity ratio ([5]; Vero cells)
– | – | – | – | – | N=C(N)c1ccc(OCCCCCOc2ccc(C(=N)N)cc2)cc1 [PENTAMIDINE] | 2.45 (≈ 7.2 µM) | 1.17 (≈ 3.44 µM) | – | – | – | – | – | – | – | – | – | – | – | –
– | – | – | – | – | C[C@@H]1CC[C@H]2[C@@H](C)C(=O)O[C@@H]3O[C@@]4(C)CC[C@@H]1[C@]32OO4 [ARTEMISININ] | – | – | 0.0066 (≈ 0.0234 µM) | – | – | – | – | – | – | – | – | – | – | –
0.01 | 0.729 | inactive | 0.00103 | 0.545 | CC[C@H]1OC(=O)[C@H](C)C(=O)[C@H](C)[C@@H](O[C@@H]2O[C@H](C)C[C@H](N(C)Cc3ccc(-c4cn(CCCCCCC(=O)NO)nn4)cc3)[C@H]2O)[C@](C)(OC)C[C@@H](C)C2=NCCN3C(=O)O[C@@]1(C)[C@H]3[C@H]2C | – | – | 0.137 (≈ 0.148 µM) | 0.75 | 0.82 | > 36 | > 35 | 529 | > 10 | 0.133 (≈ 0.144 µM) | Not Active | 0.66 | – | –
0.304 | 3.2 | – | 0.2082 | 4.56 | CC[C@H]1OC(=O)[C@H](C)C(=O)[C@H](C)[C@@H](O[C@@H]2O[C@H](C)C[C@H](N(C)Cc3ccc(-c4cn(CCCCCCCCCC(=O)NO)nn4)cc3)[C@H]2O)[C@](C)(OC)C[C@@H](C)C2=NCCN3C(=O)O[C@@]1(C)[C@H]3[C@H]2C | 23.7 (≈ 24.5 µM) | 4.8 (≈ 4.97 µM) | 1.19 (≈ 1.24 µM) | 3.68 | 4.83 | > 5.3 | > 4 | 21.9 | > 10 | 0.897 (≈ 0.928 µM) | – | 2.81 | – | –
0.036 | 1.18 | inactive | 0.00777 | 0.796 | CC[C@H]1OC(=O)[C@H](C)C(=O)[C@H](C)[C@@H](O[C@@H]2O[C@H](C)C[C@H](N(C)Cc3ccc(-c4cn(CCCCCC(=O)NO)nn4)cc3)[C@H]2O)[C@](C)(OC)C[C@@H](C)C2=NCCN3C(=O)O[C@@]1(C)[C@H]3[C@H]2C | – | – | 0.897 (≈ 0.986 µM) | 1.26 | 1.64 | > 2.68 | > 5.3 | 102 | > 10 | 1.79 (≈ 1.97 µM) | Not Active | 1.17 | – | –
– | – | – | – | – | O=C(CCCCCCC(=O)Nc1ccccc1)NO [VORINOSTAT] | 51.7 (≈ 196 µM) | – | – | – | – | – | – | – | – | – | – | – | – | –
0.29 | 1.92 | – | 0.1636 | 2.86 | CC[C@H]1OC(=O)[C@H](C)C(=O)[C@H](C)[C@@H](O[C@@H]2O[C@H](C)C[C@H](N(C)Cc3ccc(-c4cn(CCCCCCCCC(=O)NO)nn4)cc3)[C@H]2O)[C@](C)(OC)C[C@@H](C)C2=NCCN3C(=O)O[C@@]1(C)[C@H]3[C@H]2C | 32.3 (≈ 33.9 µM) | 14.9 (≈ 15.6 µM) | 1.3 (≈ 1.36 µM) | 2.56 | 3.89 | – | – | 17.5 | > 10 | 1.38 (≈ 1.45 µM) | – | 2.48 | > 3.5 | > 3.7
– | – | – | – | – | C[C@@H]1[C@H](O)[C@@H](C)/C=C/C=C/C=C/C=C/C=C/C=C/C=C/[C@H](O[C@@H]2O[C@H](C)[C@@H](O)[C@H](N)[C@@H]2O)C[C@@H]2O[C@](O)(C[C@@H](O)C[C@@H](O)[C@H](O)CC[C@@H](O)C[C@@H](O)CC(=O)O[C@H]1C)C[C@H](O)[C@H]2C(=O)O [AMPHOTERICIN B] | 0.395 (≈ 0.427 µM) | 0.079 (≈ 0.0855 µM) | – | – | – | – | – | – | – | – | – | – | – | –

SMILES | IC50 (Histone deacetylase [3]) [µM] | IC50 [6] [µM] | IC90 (Leishmania donovani [7]) | IC50 (Histone deacetylase [8]) [µM] | IC50 (Histone deacetylase 8) [µM] | IC90 (Leishmania donovani [1]; Leishmania donovani, 72 h) [µg/mL] | IC50 (Leishmania donovani [1]; [12]) [µg/mL] | IC50 (Plasmodium falciparum [2]) [µg/mL] | Activity (MCF7) [µM] | Activity (DU-145) [µM] | selectivity ratio ([4]; vero) | selectivity ratio ([5]; vero) | Ratio IC50 [9] | Activity [10] [µM] | IC50 (Plasmodium falciparum [11]) [µg/mL] | IC50 (Leishmania donovani [1]) | Activity (A549) [µM] | selectivity ratio ([4]; Vero cells) | selectivity ratio ([5]; Vero cells)
CC[C@H]1OC(=O)[C@H](C)C(=O)[C@H](C)[C@@H](O[C@@H]2O[C@H](C)C[C@H](N(C)Cc3ccc(-c4cn(CCCCCCCC(=O)NO)nn4)cc3)[C@H]2O)[C@](C)(OC)C[C@@H](C)C2=NCCN3C(=O)O[C@@]1(C)[C@H]3[C@H]2C | 0.04 | 1.71 | – | 0.1042 | 0.58 | 35.8 (≈ 38.2 µM) | 19.7 (≈ 21 µM) | 1.32 (≈ 1.4 µM) | 1.35 | 3.7 | > 3.3 | > 3.6 | – | > 10 | 1.47 (≈ 1.57 µM) | – | 1.64 | – | –
